# Insulin prom act – TRM-6 insulin promoter activation. 130,000 tested, 0.81% active. TRM-6 cells (human fetal islet line), insulin promoter eGFP reporter, imaging; plate-scaled: unstimulated 0, stimulated control 100. activation, % at 2 µM;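 active means activation at 2 µM above a set limit, confirmed on inspection of the cell images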;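 further: share of cells whose green reporter signal exceeds an intensity cutoff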
#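 Material: TRM-6 insulin promoter–eGFP reporter cells. Buffer or medium: Low-glucose (5.5 mM) medium with tamoxifen. Probe or stimulus: tamoxifen at 0.75 µM added at seeding for reporter induction. Times: tamoxifen pre-incubation 15 h overnight, then compound exposure 48 h at 37 °C. Detection: high-content imaging of fixed cells with Hoechst nuclear stain.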
# A number is an active result; i = inactive. The sample as a whole holds a higher share of hits than the screen did.
SMILES,Insulin prom act
O=C(COC(=O)CCNS(=O)(=O)c1ccc2c(c1)OCCO2)NC1CCCc2ccccc21 (centres undefined),i
Cc1ccc(-n2[nH]c(C)c(C=Nc3ccc(Br)cn3)c2=O)cc1,i
CC(=O)c1ccc(NC(=O)C(C)NCc2ccccc2Cl)cc1 (centres undefined),i
COC(=O)c1cn(C(=O)c2ccc(Br)o2)c2ccccc12,i
O=C(Cc1ccccc1F)OCC(=O)N1CCN(C(=O)c2ccco2)CC1,i
N#CCC(=O)c1sccc1-n1cccc1,i
CCCCC(Nc1ncnc2ccccc12)C(=O)O (centres undefined),i
CCCC(c1nnnn1C1CCCC1)N1CCN(C(=O)c2ccco2)CC1 (centres undefined),180.6
Cc1cc(C(C)(C)C)oc1C(=O)NCCCNC(=O)c1oc(C(C)(C)C)cc1C,i
CN(C)S(=O)(=O)c1ccc(C(=O)Nc2ccc(CN3CCCC3)cc2)cc1,i
Cc1ccc(C(=O)NC(=C(Cl)Cl)S(=O)(=O)c2ccc(Cl)cc2)cc1,i
CCOc1cc(CNCC2CCCN2CC)cc(Cl)c1OC (centres undefined),345.0
COc1ccc(OC)c(NC(=O)CNC(=O)Cn2c(C)cc3ccccc3c2=O)c1,i
Cc1cc(Cl)ccc1OCC(=O)N1CCCCC1,i
Cc1nc(N(C)C)ncc1C(=O)O,i
O=C(Nc1nccs1)C1CCCN1S(=O)(=O)c1ccc(F)cc1 (centres undefined),i
CN(C(=O)CSc1nc(-c2ccccc2)cn1N)C(c1ccccc1)c1ccccc1,82.1
O=C(Nc1cc(C(F)(F)F)ccc1N1CCOCC1)c1c(F)c(F)c(F)c(F)c1F,i
Cc1ccc(N2C(=O)N(CC(=O)N3CCCc4ccccc43)C(=O)C2C)cc1 (centres undefined),i
Cc1cc2c(N=O)c(NO)ccc2[nH]1,i
CCCOc1ccc(C(=O)N2CCCC2)cc1OC,i
Cc1ccc(NC(=O)COC(=O)CN2C(=O)NC(C)(C)C2=O)cc1S(=O)(=O)N1CCOCC1,i
Cc1cc(C(=O)CSc2nnc(-c3cccnc3)n2-c2ccccc2F)c(C)n1CC1CCCO1 (centres undefined),91
CCC(Sc1ncnc2sc(C)c(C)c12)C(=O)OC (centres undefined),i
Cc1ccc2c(c1)c(C)c(C)n2CC(O)CN1CCOCC1 (centres undefined),533
SMILES,Insulin prom act
Cc1ccc(OCc2ccc(C(=O)Nc3ccc(C(N)=O)cc3)o2)c([N+](=O)[O-])c1,i
O=C(O)CCC1=C2c3ccccc3CCN2C(=O)CC1,450
CC(NC(=O)/C=C/c1ccco1)c1nc2ccccc2n1Cc1ccccc1F (centres undefined),i
O=C(NCCN1CCCCCC1)c1ccc(N2CCCC2=O)cc1,i
COc1ccccc1NC(=O)/C(=N/OCc1ccc(F)cc1)C(C)=O,i
O=C(NCC1CCN(C(=O)c2ccc([N+](=O)[O-])cc2)CC1)C(=O)Nc1ccccc1,i
Nn1c(SCC(=O)Nc2ccc3c(c2)OCO3)nnc1-c1ccccc1,i
CC(=O)CC(=O)Nc1ccccc1NC(C)=O,i
